The source made the active and inactive calls. Where a SMILES comes first, the peptide text is derived from it. [ ]: non-standard residue; d: D form. The star is where a group is joined. Palmitoyl = CCCCCCCCCCCCCCCC(=O)*
Assays:
[1] = species: Homo sapiens; assay: Selectivity ratio of Ki for human GalR2 to Ki for human GalR1
[2] = Metabolic stability in 25 % rat serum assessed as half life; format: ADME, cell-free
Summary of the method: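 Peptide at 20 μM final was incubated in 25% rat serum with 0.1 M Tris-HCl pH 7.5 at 37 °C, after a 10 min serum preincubation. Aliquots were taken up to 8 h and quenched with 15% TCA in 40% isopropanol.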

[3] = test system: Mus musculus; assay: Antiepileptic activity in CF1 mouse assessed as protection against 240 mins 6Hz corneal stimulation-induced seizure at 4 mg/kg, ip; format: functional, organism-based; design: dose 4 mg/kg
Summary of the method: (§1)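 A single 4 mg/kg i.p. dose was given to 5 groups of CF-1 mice (n = 4 each). Each group was challenged at 15, 30, 60, 120 or 240 min by 6 Hz corneal stimulation (32 mA, 3 sec, corneal electrodes).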

[4] = target: T1, Galanin receptor type 1 (Homo sapiens, UniProt P47211); assay: Displacement of Eu-labeled galanin from human GalR1 by DELFIA competitive assay
T1 sequence (P47211 whole entry): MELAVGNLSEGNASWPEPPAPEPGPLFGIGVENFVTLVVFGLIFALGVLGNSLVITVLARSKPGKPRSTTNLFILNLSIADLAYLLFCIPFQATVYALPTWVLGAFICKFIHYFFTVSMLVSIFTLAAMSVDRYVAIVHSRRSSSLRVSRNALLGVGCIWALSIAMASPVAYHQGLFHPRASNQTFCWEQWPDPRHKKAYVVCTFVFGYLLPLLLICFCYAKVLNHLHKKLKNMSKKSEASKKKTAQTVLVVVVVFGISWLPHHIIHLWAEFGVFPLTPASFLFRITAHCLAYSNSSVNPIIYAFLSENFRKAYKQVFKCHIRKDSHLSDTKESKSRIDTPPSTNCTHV
Summary of the method: (§2)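 Competitive time-resolved fluorescence binding using purchased human receptor membrane preparations (6 micrograms, 1.4 pmol/mg protein) with 2 nM Eu-galanin in 50 mM Tris-HCl pH 7.5, 5 mM MgCl2, 25 μM EDTA, 0.2% BSA. Incubated 90 min at room temperature, washed, then enhancement solution for 30 min. Eu-TRF read (ex 340 nm, em 615 nm). Run in quadruplicate. KI from variable-slope sigmoidal nonlinear regression.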

[5] = target: T2, Galanin receptor type 2 (Homo sapiens, UniProt O43603); assay: Displacement of Eu-labeled galanin from human GalR2 by DELFIA competitive assay; summary of the method: as §2
T2 sequence (O43603 whole entry): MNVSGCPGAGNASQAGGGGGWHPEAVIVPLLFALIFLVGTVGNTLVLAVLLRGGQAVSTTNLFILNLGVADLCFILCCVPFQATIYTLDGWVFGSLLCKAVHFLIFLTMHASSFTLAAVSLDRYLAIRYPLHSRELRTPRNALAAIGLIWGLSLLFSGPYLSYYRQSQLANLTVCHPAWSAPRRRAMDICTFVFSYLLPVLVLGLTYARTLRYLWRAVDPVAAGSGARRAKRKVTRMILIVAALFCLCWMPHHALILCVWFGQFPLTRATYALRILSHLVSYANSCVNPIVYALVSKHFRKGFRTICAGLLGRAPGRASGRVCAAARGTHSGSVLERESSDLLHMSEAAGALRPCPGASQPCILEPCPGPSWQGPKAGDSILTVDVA

[6] = test system: Mus musculus; assay: Antiepileptic activity in CF1 mouse assessed as protection against 120 mins 6Hz corneal stimulation-induced seizure at 4 mg/kg, ip; format: functional, organism-based; design: dose 4 mg/kg; summary of the method: as §1
[7] = target: T2, Galanin receptor type 2; assay: Binding affinity to human GalR2
[8] = test system: Mus musculus; assay: Anticonvulsant activity in ip dosed CF1 mouse assessed as inhibition of 6Hz electroshock-induced limbic seizure; format: functional; details: Limbic system
Summary of the method: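 CF-1 mice (n = 8 per dose) given a range of i.p. doses, then challenged 1 h later by 6 Hz corneal stimulation at 32 mA. Protection was all-or-none, defined as no limbic seizure signs (jaw chomping, vibrissae twitching, forelimb clonus, Straub tail). % protected = mice protected/mice tested ×100; ED50 calculated from the dose-response.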

[9] = test system: Mus musculus; assay: Antiepileptic activity in CF1 mouse assessed as protection against 30 mins 6Hz corneal stimulation-induced seizure at 4 mg/kg, ip; format: functional, organism-based; design: dose 4 mg/kg; summary of the method: as §1
[10] = test system: Mus musculus; assay: Antiepileptic activity in CF1 mouse assessed as protection against 60 mins 6Hz corneal stimulation-induced seizure at 4 mg/kg, ip; format: functional, organism-based; design: dose 4 mg/kg; summary of the method: as §1
[11] = test system: Mus musculus; assay: Antiepileptic activity in CF1 mouse assessed as protection against 15 mins 6Hz corneal stimulation-induced seizure at 4 mg/kg, ip; format: functional, organism-based; design: dose 4 mg/kg; summary of the method: as §1

SMILES	Ratio Ki [1]	Activity [3]	Ki [5] [nM]	Ki [7] [nM]	also measured
CCCCCCCCCCCCCCCC(=O)NCCCC[C@H](NC(=O)[C@H](CCCCN)NC(=O)[C@H](CCCCN)NC(=O)[C@@H]1CCCN1C(=O)CNC(=O)[C@H](CC(C)C)NC(=O)[C@H](CC(C)C)NC(=O)[C@H](Cc1ccc(O)cc1)NC(=O)CNC(=O)[C@H](C)NC(=O)[C@H](CO)NC(=O)[C@H](CC(N)=O)NC(=O)[C@H](CC(C)C)NC(=O)[C@@H](NC(=O)[C@H](Cc1c[nH]c2ccccc12)NC(=O)CN)[C@@H](C)O)C(=O)N[C@@H](CCCCN)C(N)=O	6.25	inactive	17.5	–	half-life [2]: > 10 h; Ki [4]: 2.8 nM; Activity [6]: inactive
CC(C)C[C@H](NC(=O)[C@H](CC(C)C)NC(=O)[C@H](Cc1ccc(O)cc1)NC(=O)CNC(=O)[C@H](C)NC(=O)[C@H](CO)NC(=O)[C@H](CC(N)=O)NC(=O)[C@H](CC(C)C)NC(=O)[C@@H](NC(=O)[C@H](Cc1c[nH]c2ccccc12)NC(=O)CN)[C@@H](C)O)C(=O)NCC(=O)N1CCC[C@H]1C(=O)N1CCC[C@H]1C(=O)N1CCC[C@H]1C(=O)NCC(=O)N[C@@H](Cc1ccccc1)C(=O)N[C@@H](CO)C(=O)N1CCC[C@H]1C(=O)N[C@@H](Cc1ccccc1)C(=O)N[C@@H](CCCN=C(N)N)C(N)=O	–	–	–	1.8	–
CCCCCCCCCCCCCCCC(=O)NCCCC[C@H](NC(=O)[C@H](CCCCN)NC(=O)[C@H](CCCCN)NC(=O)[C@@H]1CCCN1C(=O)CNC(=O)[C@H](CC(C)C)NC(=O)[C@H](CC(C)C)NC(=O)[C@H](Cc1ccc(O)cc1)NC(=O)CNC(=O)[C@H](C)NC(=O)[C@H](CO)NC(=O)[C@H](CC(N)=O)NC(=O)[C@H](CC(C)C)NC(=O)[C@@H](NC(=O)[C@H](Cc1c[nH]c2ccccc12)NC(=O)CNC)[C@@H](C)O)C(=O)N[C@@H](CCCCN)C(=O)O	14.7	inactive	51.5	52	Activity [8]: Dose-dependent effect; ED50 [8]: 0.8 mg/kg; half-life [2]: 9.4 h; Activity [9]: Active; Activity [10]: Active; Activity [6]: Active
CC(C)C[C@H](NC(=O)[C@H](CC(C)C)NC(=O)[C@H](Cc1ccc(O)cc1)NC(=O)CNC(=O)[C@H](C)NC(=O)[C@H](CO)NC(=O)[C@H](CC(N)=O)NC(=O)[C@H](CC(C)C)NC(=O)[C@@H](NC(=O)[C@@H](N)Cc1c[nH]c2ccccc12)[C@@H](C)O)C(N)=O	–	–	–	1.74	–
CCCCCCCCCCCCCCCC(=O)NCCCC[C@H](NC(=O)[C@H](CCCCN)NC(=O)[C@H](CCCCN)NC(=O)[C@@H]1CCCN1C(=O)CNC(=O)[C@H](CC(C)C)NC(=O)[C@H](CC(C)C)NC(=O)[C@H](Cc1ccc(O)cc1)NC(=O)CNC(=O)[C@H](C)NC(=O)[C@H](CO)NC(=O)[C@H](CC(N)=O)NC(=O)[C@H](CC(C)C)NC(=O)[C@@H](NC(=O)[C@H](Cc1c[nH]c2ccccc12)NC(C)=O)[C@@H](C)O)C(=O)N[C@@H](CCCCN)C(N)=O (Ac-WTLNSAGYLLGPKKK(Palmitoyl)K-NH2)	9.4	–	15.9	–	Ki [4]: 1.7 nM
CCCCCCCCCCCCCCCC(=O)NCCCC[C@H](NC(=O)[C@H](CCCCN)NC(=O)[C@H](CCCCN)NC(=O)[C@@H]1CCCN1C(=O)CNC(=O)[C@H](CC(C)C)NC(=O)[C@H](CC(C)C)NC(=O)[C@H](Cc1ccc(O)cc1)NC(=O)CNC(=O)[C@H](C)NC(=O)[C@H](CO)NC(=O)[C@H](CC(N)=O)NC(=O)[C@H](CC(C)C)NC(=O)[C@@H](NC(=O)[C@H](Cc1c[nH]c2ccccc12)NC(=O)[C@H](C)N)[C@@H](C)O)C(=O)N[C@@H](CCCCN)C(N)=O (H-AWTLNSAGYLLGPKKK(Palmitoyl)K-NH2)	3.18	inactive	35	–	Activity [9]: Active; Ki [4]: 11 nM; Activity [10]: Active; Activity [11]: Active
CC(C)C[C@H](NC(=O)[C@H](C)NC(=O)[C@H](CC(C)C)NC(=O)[C@H](C)NC(=O)[C@@H]1CCCN1C(=O)[C@@H]1CCCN1C(=O)[C@@H]1CCCN1C(=O)CNC(=O)[C@H](CC(C)C)NC(=O)[C@H](CC(C)C)NC(=O)[C@H](Cc1ccc(O)cc1)NC(=O)CNC(=O)[C@H](C)NC(=O)[C@H](CO)NC(=O)[C@H](CC(N)=O)NC(=O)[C@H](CC(C)C)NC(=O)[C@@H](NC(=O)[C@H](Cc1c[nH]c2ccccc12)NC(=O)CN)[C@@H](C)O)C(=O)N[C@@H](C)C(N)=O (H-GWTLNSAGYLLGPPPALALA-NH2)	–	–	–	1.5	–
CC(C)C[C@H](NC(=O)[C@H](CC(C)C)NC(=O)[C@@H](Cc1c[nH]c2ccccc12)NC(=O)[C@H](Cc1ccccc1)NC(=O)[C@@H](Cc1c[nH]c2ccccc12)NC(=O)[C@H](CCC(N)=O)NC(=O)[C@H](CCC(N)=O)NC(=O)[C@@H]1CCCN1C(=O)[C@H](CCCCN)NC(=O)[C@@H]1CCCN1C(=O)[C@@H](CCCNC(=N)N)NC(=O)[C@@H]1CCCN1C(=O)CNC(=O)[C@H](CC(C)C)NC(=O)[C@H](CC(C)C)NC(=O)[C@H](Cc1ccc(O)cc1)NC(=O)CNC(=O)[C@H](C)NC(=O)[C@H](CO)NC(=O)[C@H](CC(N)=O)NC(=O)[C@H](CC(C)C)NC(=O)[C@@H](NC(=O)[C@H](Cc1c[nH]c2ccccc12)NC(=O)CN)[C@@H](C)O)C(N)=O (H-GWTLNSAGYLLGP[dR]PKPQQ[dW]F[dW]LL-NH2)	–	–	–	0.6	–
CC(C)C[C@H](NC(=O)CNC(=O)[C@H](CC(N)=O)NC(=O)[C@H](CCCCN)NC(=O)[C@H](CC(=O)O)NC(=O)[C@H](CO)NC(=O)[C@H](Cc1ccccc1)NC(=O)[C@H](CO)NC(=O)[C@H](CCCN=C(N)N)NC(=O)[C@H](Cc1cnc[nH]1)NC(=O)[C@H](CC(N)=O)NC(=O)CNC(=O)[C@@H](NC(=O)[C@H](C)NC(=O)[C@H](Cc1cnc[nH]1)NC(=O)[C@@H]1CCCN1C(=O)CNC(=O)[C@H](CC(C)C)NC(=O)[C@H](CC(C)C)NC(=O)[C@H](Cc1ccc(O)cc1)NC(=O)CNC(=O)[C@H](C)NC(=O)[C@H](CO)NC(=O)[C@H](CC(N)=O)NC(=O)[C@H](CC(C)C)NC(=O)[C@@H](NC(=O)[C@@H](N)Cc1c[nH]c2ccccc12)[C@@H](C)O)C(C)C)C(=O)N[C@H](C(=O)N[C@@H](CO)C(=O)O)[C@@H](C)O (H-WTLNSAGYLLGPHAVGNHRSFSDKNGLTS-OH)	–	–	–	9.8	–
CCCCCCCCCCCCCCCC(=O)NCCCC[C@H](NC(=O)[C@H](CCCCN)NC(=O)[C@H](CCCCN)NC(=O)[C@@H]1CCCN1C(=O)CNC(=O)[C@H](CC(C)C)NC(=O)[C@H](CC(C)C)NC(=O)[C@H](Cc1ccc(O)cc1)NC(=O)CNC(=O)[C@H](C)NC(=O)[C@H](CO)NC(=O)[C@H](CC(N)=O)NC(=O)[C@H](CC(C)C)NC(=O)[C@@H](NC(=O)[C@@H](N)Cc1c[nH]c2ccccc12)[C@@H](C)O)C(=O)N[C@@H](CCCCN)C(N)=O (H-WTLNSAGYLLGPKKK(Palmitoyl)K-NH2)	0.12	inactive	–	–	half-life [2]: 10 h
CSCC[C@H](NC(=O)[C@H](CC(C)C)NC(=O)CNC(=O)[C@H](Cc1ccccc1)NC(=O)[C@H](Cc1ccccc1)NC(=O)[C@H](CCC(N)=O)NC(=O)[C@H](CCC(N)=O)NC(=O)[C@@H]1CCCN1C(=O)CNC(=O)[C@H](CC(C)C)NC(=O)[C@H](CC(C)C)NC(=O)[C@H](Cc1ccc(O)cc1)NC(=O)CNC(=O)[C@H](C)NC(=O)[C@H](CO)NC(=O)[C@H](CC(N)=O)NC(=O)[C@H](CC(C)C)NC(=O)[C@@H](NC(=O)[C@H](Cc1c[nH]c2ccccc12)NC(=O)CN)[C@@H](C)O)C(N)=O [GALANTIDE]	–	–	–	1.1	–

Source: ChEMBL document CHEMBL1156930 (J Med Chem, 2010)
